Molecules are shown by their SMILES. Values after ≈ are worked out from the molar mass of the structure shown. Bounds are passed on as bounds.

Assay type in all cases: functional, cell-based
For one assay, the system named is A549. As to the kind of experiment: Cytotoxicity against human A549 cells after 3 days by crystal violet staining. As to conditions: A549, 72 h. In outline: (§1)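 Cells kept in log-phase growth in EMEM with nonessential amino acids, 2.0 mM L-glutamine, 5% FCS, 10^-2 M NaHCO3 and penicillin/streptomycin. Trypsin-harvested cells seeded at 1×10^4/well in 24-well dishes with graded sample concentrations, drug-free growth controls included, in duplicate. Incubated 3 days at 37 °C, 5% CO2, then crystal violet stained for approximate IC50. Coulter counts of trypsinized cells gave %G dose-response curves for IC50.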

The nature of assay [1]: Cytotoxicity against human H116 cells after 3 days by crystal violet staining. As to conditions: H116, 72 h. In outline: as §1
The subject of another assay is PSN1. As to the kind of experiment: Cytotoxicity against human PSN1 cells after 3 days by crystal violet staining. As to conditions: PSN1, 72 h. In outline: as §1
A further assay concerns T98G. The assay is described as follows: Cytotoxicity against human T98G cells after 3 days by crystal violet staining. As to conditions: 72 h. In outline: as §1
The test system of another assay is HT-29. The assay is described as follows: Cytotoxicity against human HT-29 cells after 3 days by crystal violet staining. As to conditions: HT-29, 72 h. The method, boiled down: as §1

In general, IC50 refers to the concentration that inhibits the measured activity by half. Higher therefore signals a need for much substance. In the case of `CC(=O)O[C@H]1CC[C@]2(C)[C@H]3C[C@@H](OC(C)=O)[C@@H]4[C@@H]([C@]5(C)CC[C@@H](C(C)(C)O)O5)CC[C@@]4(C)[C@]3(C)CC[C@H]2C1(C)C`, the IC50 (in the assay on A549; in assay [1]) was 5 µg/mL (≈ 8.92 µM) each time.
Take `CC(=O)O[C@H]1CC[C@]2(C)[C@H]3C[C@@H](O)[C@@H]4[C@@H]([C@]5(C)CC[C@@H](C(C)(C)O)O5)CC[C@@]4(C)[C@]3(C)CC[C@H]2C1(C)C`: the IC50 (with A549; in assay [1]; in the assay with PSN1; with T98G) was above 5 µg/mL throughout.
Take `CC(=O)O[C@H]1CC[C@]2(C)[C@H]3C[C@@H](OC(C)=O)[C@@H]4[C@@H]([C@]5(C)CC[C@@H](C(C)(C)OC(C)=O)O5)CC[C@@]4(C)[C@]3(C)CC[C@H]2C1(C)C`: the half-maximal inhibitory concentration (IC50) (in the assay on A549; in assay [1]; with PSN1; with T98G) was above 5 µg/mL throughout.
On to `CC(C)(O)[C@H]1CC[C@@](C)([C@H]2CC[C@]3(C)[C@@H]2[C@H](O)C[C@@H]2[C@@]4(C)[C@H](O)C[C@@H](O)C(C)(C)[C@@H]4CC[C@]23C)O1`, for which the half-inhibitory concentration (IC50) (in the assay with A549; with HT-29; in assay [1]) was above 10 µg/mL in each case.
`CC(=O)O[C@@H]1C[C@@H]2[C@@]3(C)[C@H](OC(C)=O)C[C@@H](OC(C)=O)C(C)(C)[C@@H]3CC[C@@]2(C)[C@]2(C)CC[C@H]([C@]3(C)CC[C@H](C(C)(C)OC(C)=O)O3)[C@@H]12` returned a half-inhibitory concentration (IC50) in assay [1] of 5 µg/mL (≈ 7.57 µM).
Take `CC(=O)O[C@@H]1C[C@@H]2[C@@]3(C)[C@H](OC(C)=O)C[C@@H](OC(C)=O)C(C)(C)[C@@H]3CC[C@@]2(C)[C@]2(C)CC[C@H]([C@]3(C)CC[C@H](C(C)(C)O)O3)[C@@H]12` (relative stereo): the half-maximal inhibitory concentration (IC50) (with A549; in assay [1]; in the assay with PSN1; in the assay on T98G) was above 5 µg/mL throughout.
With `CC(=O)O[C@@H]1C[C@@H](OC(C)=O)[C@]2(C)[C@H]3C[C@@H](O)[C@@H]4[C@@H]([C@]5(C)CC[C@H](C(C)(C)O)O5)CC[C@@]4(C)[C@]3(C)CC[C@H]2C1(C)C` (relative stereo), the concentration for half-maximal inhibition (IC50) (with A549; in the assay on HT-29; in assay [1]) was above 10 µg/mL throughout.
On to `CC(C)(O)[C@@H]1CC[C@@](C)([C@H]2CC[C@]3(C)[C@@H]2[C@H](O)C[C@@H]2[C@@]4(C)CC[C@H](O)C(C)(C)[C@@H]4CC[C@]23C)O1` (relative stereo), for which the IC50 (in the assay on A549; in assay [1]) was 5 µg/mL (≈ 10.5 µM) in each case.
Turning to `CC(=O)O[C@@H]1C[C@@H](O)[C@]2(C)[C@H]3C[C@@H](O)[C@@H]4[C@@H]([C@]5(C)CC[C@H](C(C)(C)O)O5)CC[C@@]4(C)[C@]3(C)CC[C@H]2C1(C)C` (relative stereo), the IC50 (with A549; with HT-29; in assay [1]) was above 10 µg/mL each time.
